Measurements from different studies.
Lines come from different studies, so protocols differ.
Target: Mitogen-activated protein kinase 9 (MAPK9, Homo sapiens, UniProt P45984)

| Structure (SMILES) | assay | conditions | remaining binding [%] |
| --- | --- | --- | --- |
| O=C(NCCCN1CCOCC1)c1ccc(Nc2nccc(-c3cc4ccccc4s3)n2)cc1 | binding, competition with immobilised ligand | 1 µM | 33 |
| CCS(=O)(=O)c1cc2cc(C[C@@](O)(CC(C)(C)c3ccc(F)cc3C(N)=O)C(F)(F)F)[nH]c2cn1 | cell-free assay, competition with immobilised ligand | 1 µM | 84 |
| C[C@@H]1CN(c2ccc3ncc(-c4ccc5[nH]nc(C6CC6)c5c4)n3n2)C[C@H](C)O1 | binding, competition with immobilised ligand | 0.5 µM | 50 |
| NS(=O)(=O)c1cc(NC(=O)C2(c3ccccc3Cl)CC2)ccc1Oc1cccc(Cl)c1 | cell-free assay, competition with immobilised ligand | 1 µM | 100 |
| CC(C)(C)c1ccc(-c2nc(CBr)nn2-c2cccc(O)c2)cc1 | cell-free assay, competition with immobilised ligand | 10 µM | 46 |
| CNC(=O)[C@@H]1CC[C@@H](n2c(-c3ccc4cnccc4c3)nc3ccc(C(=O)NCc4cccc(C(N)=O)c4)cc32)C1 | binding, competition with immobilised ligand | 1 µM | 67 |
| C[C@@H]1CCN(c2nccc(-c3cnn4ncccc34)n2)C1 | binding | 1 µM | 64 |
| c1cncc(-c2cccc(Nc3nccc(NC4CCCCC4)n3)c2)c1 | binding, competition with immobilised ligand | 10 µM | 74 |
| COc1ncc2cc3ccccc3nc2c1C#N | cell-free assay, competition with immobilised ligand | 5 µM | 100 |
| O=C(c1ccc(Nc2ncc(Cl)c(-c3cc4ccccc4s3)n2)cc1)N1CCC(N2CCCC2)CC1 | binding, competition with immobilised ligand | 1 µM | 9.8 |
| CN(C)c1ncc(F)c(-c2cnn3ncccc23)n1 | binding | 1 µM | 82 |
| CCC(=O)N[C@H]1CC[C@@H](C(=O)N(C)c2ccc(-c3nc4ccccc4o3)cc2)C1 | cell-free assay, competition with immobilised ligand | 1 µM | 79 |
| N[C@@H]1CCN(c2nccc(-c3cnn4ncccc34)n2)C1 | binding | 1 µM | 100 |
| COc1ccc2cc(OCC3(C(=O)O)CN(C(=O)c4ccc(F)cc4)C3)ccc2c1 | cell-free assay, competition with immobilised ligand | 1 µM | 100 |
| CN(C)c1nccc(-c2cnc3ncccn23)n1 | binding | 1 µM | 60 |
| CC1=C(C#N)C(c2ccc3c(c2)c(NC(=O)c2ccccc2C)nn3C)C(C#N)=C(C)N1 | cell-free assay, competition with immobilised ligand | 1 µM | 73 |
| COC(=O)Nc1nc2ccc(C(=O)c3ccccc3)cc2[nH]1 | cell-free assay, competition with immobilised ligand | 10 µM | 9.6 |
| O=C(NCC1CCOCC1)c1n[nH]cc1NC(=O)c1c(F)cccc1F | binding, competition with immobilised ligand | 1 µM | 57 |
| O=C(c1ccc(Nc2nccc(-c3cc4ccccc4s3)n2)cc1)N1CCC(N2CCCC2)CC1 | binding, competition with immobilised ligand | 1 µM | 33 |
| O=C(NCCCC1CCCCC1)c1ccc(CNC(=O)c2cnn(-c3ccccc3)c2C(F)(F)F)cc1 | cell-free assay, competition with immobilised ligand | 0.1 µM | 85 |
| CN(c1nccc(-c2cnn3ncccc23)n1)C1CC1 | binding | 1 µM | 100 |
| CCOCCn1cc(C(=O)Nc2ccc(-n3nc(-c4cccnc4)cc3C(F)(F)F)cn2)ccc1=O | cell-free assay, competition with immobilised ligand | 1 µM | 97 |
| CN(C)c1nccc(-c2cnn3ncccc23)n1 | binding | 1 µM | 55 |
